Experimental data: ChEMBL document CHEMBL2417378, “Ligand-protein interactions of selective casein kinase 1δ inhibitors” (J Med Chem, 2013)

Key:
[1] = molecular target: T1, Casein kinase I isoform delta (Homo sapiens, UniProt P48730); test: Inhibition of human CK1 delta transfected in african green monkey cos7 cells after overnight incubation by whole cell assay; type: cell-based, COS-7
In short: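 COS-7 cells in DMEM with 10% FBS were co-transfected by lipofection with mPER3-GFP and human CK1δ plasmids (1:11), then plated. Compounds, diluted in Opti-MEM, were tested at 11 concentrations overnight at 37 °C. Cells were fixed in 4% paraformaldehyde and Hoechst-stained, and nuclear translocation of mPER3-GFP was imaged on ArrayScan.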

[2] = molecular target: T1, Casein kinase I isoform delta; test: Inhibition of CK1 delta (unknown origin) using PLSRTLpSVASLPGL as substrate after 60 mins by microplate reader analysis
[3] = system: Plasma; test: fCmax in C57Bl/6J mouse plasma at 56 mg/kg, sc by LC/MS analysis; type: ADME, organism-based; parameters: dose 56 mg/kg, route subcutaneous; settings: in vivo
In short: (§1)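 Male C57BL/6J mice got a single subcutaneous dose. Plasma and whole brain were taken at 0.5–24 h (n = 4 per time). Brain was homogenized in 60% isopropanol and samples quantified by LC-MS after protein precipitation. Free fraction came from 6 h equilibrium dialysis at 37 °C of plasma or brain homogenate spiked with 1 μM compound.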

[4] = molecular target: Casein kinase I isoform epsilon (Homo sapiens, UniProt P49674); test: Inhibition of CK1 epsilon (unknown origin) using PLSRTLpSVASLPGL as substrate after 85 mins by microplate reader analysis
Sequence of Casein kinase I isoform epsilon (P49674 whole entry, canonical isoform): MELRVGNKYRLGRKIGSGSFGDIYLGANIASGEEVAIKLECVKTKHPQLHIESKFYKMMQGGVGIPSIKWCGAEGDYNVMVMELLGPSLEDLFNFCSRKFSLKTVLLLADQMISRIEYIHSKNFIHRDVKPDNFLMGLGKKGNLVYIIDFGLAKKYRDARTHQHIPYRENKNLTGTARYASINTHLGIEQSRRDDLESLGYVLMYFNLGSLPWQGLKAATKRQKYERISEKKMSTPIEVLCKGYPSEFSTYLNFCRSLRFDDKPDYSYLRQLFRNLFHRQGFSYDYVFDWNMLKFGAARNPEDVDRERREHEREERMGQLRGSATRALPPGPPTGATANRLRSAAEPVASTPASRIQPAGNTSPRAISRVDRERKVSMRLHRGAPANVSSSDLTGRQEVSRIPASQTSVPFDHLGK

[5] = molecular target: T2, MAP kinase p38 (Homo sapiens, UniProt O15264+Q15759+Q16539+P53778); test: Inhibition of p38 (unknown origin); type: protein assay
In short: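 p38 IC50 determined by outside SelectScreen profiling service, ATP at Km.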

[6] = system: Brain; test: fCmax in C57Bl/6J mouse brain at 56 mg/kg, sc by LC/MS analysis; type: ADME, organism-based; parameters: dose 56 mg/kg, route subcutaneous; settings: in vivo; in short: as §1
[7] = Ratio of fCmax in brain to plasma of C57Bl/6J mouse; type: ADME, cell-free
In short: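 Male C57BL/6J mice given a single subcutaneous dose (56 mg/kg unless noted). Plasma and whole brain were taken under isoflurane at 0.5, 1, 2, 4, 8 and 24 h (n = 4 per time point). Brain was homogenised in 4 volumes of 60% isopropanol, and samples were quantified by LC-MS after protein precipitation. Free fractions came from equilibrium dialysis of 1 μM-spiked plasma or brain homogenate (6 h, 37 °C, n = 6).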

[8] = molecular target: T3, Voltage-gated inwardly rectifying potassium channel KCNH2 (Homo sapiens, UniProt Q12809); test: Displacement of [3H]dofetilide from human ERG channel
T3 sequence (Q12809 whole entry): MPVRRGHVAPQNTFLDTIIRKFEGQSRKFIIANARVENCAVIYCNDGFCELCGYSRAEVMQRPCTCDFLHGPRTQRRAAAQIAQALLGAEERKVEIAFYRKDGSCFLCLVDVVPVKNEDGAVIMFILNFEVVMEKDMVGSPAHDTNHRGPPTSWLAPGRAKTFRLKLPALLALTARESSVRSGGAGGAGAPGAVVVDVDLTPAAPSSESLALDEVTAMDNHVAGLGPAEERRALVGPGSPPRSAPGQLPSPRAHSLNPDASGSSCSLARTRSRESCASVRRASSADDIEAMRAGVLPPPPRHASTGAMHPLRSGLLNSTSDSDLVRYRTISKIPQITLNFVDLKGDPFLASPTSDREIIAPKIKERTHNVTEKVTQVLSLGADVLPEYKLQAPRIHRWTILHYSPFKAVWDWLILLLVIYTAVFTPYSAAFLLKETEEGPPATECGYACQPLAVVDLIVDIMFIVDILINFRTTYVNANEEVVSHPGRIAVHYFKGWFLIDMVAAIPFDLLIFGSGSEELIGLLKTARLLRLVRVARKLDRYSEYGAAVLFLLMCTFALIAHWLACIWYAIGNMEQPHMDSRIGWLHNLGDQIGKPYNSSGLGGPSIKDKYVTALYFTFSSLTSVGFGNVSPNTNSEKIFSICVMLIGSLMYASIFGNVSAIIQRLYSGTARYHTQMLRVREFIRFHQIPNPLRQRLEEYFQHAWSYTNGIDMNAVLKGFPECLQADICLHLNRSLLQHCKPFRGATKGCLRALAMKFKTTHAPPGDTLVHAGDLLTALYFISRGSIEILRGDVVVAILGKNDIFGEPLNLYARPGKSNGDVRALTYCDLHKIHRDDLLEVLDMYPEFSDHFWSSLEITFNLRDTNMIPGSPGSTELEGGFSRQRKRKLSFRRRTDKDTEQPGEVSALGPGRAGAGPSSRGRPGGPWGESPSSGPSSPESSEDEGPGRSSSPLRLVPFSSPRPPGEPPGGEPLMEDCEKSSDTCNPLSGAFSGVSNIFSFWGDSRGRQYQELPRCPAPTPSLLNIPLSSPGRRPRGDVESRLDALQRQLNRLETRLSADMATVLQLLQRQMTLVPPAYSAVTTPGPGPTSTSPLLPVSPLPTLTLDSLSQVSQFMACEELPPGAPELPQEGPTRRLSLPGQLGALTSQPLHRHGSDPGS

[9] = molecular target: T3, Voltage-gated inwardly rectifying potassium channel KCNH2; test: Inhibition of human ERG channel by electrophysiological method
[10] = system: Mus musculus; test: In vivo inhibition of CK1 delta in C57Bl/6J mouse circardian rhythm model assessed as delay in phase shift at 56 mg/kg, sc after 3 days; type: functional; settings: route subcutaneous
In short: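 Mice received 56 mg/kg subcutaneously for 3 days. Phase shift was taken as the start of the active period after dosing minus before dosing.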

[11] = system: hERG (KCNH2); test: Therapeutic index, ratio of EC50 for human ERG channel to fCmax in mouse plasma; type: cell-free; settings: read-out: TI
[12] = molecular target: hERG (KCNH2) (Homo sapiens, UniProt Q12809); test: Displacement of [3H]dofetilide from human ERG channel at 10 uM; settings: probe [3H]dofetilide
[13] = molecular target: T2, MAP kinase p38; test: Inhibition of p38 (unknown origin) at 1 uM; type: protein assay
[14] = molecular target: Tyrosine-protein kinase Lck (Homo sapiens) (UniProt P06239); test: Inhibition of LCK (unknown origin) at 1 uM
[15] = species: Homo sapiens; test: Inhibition of PKA alpha (unknown origin) at 1 uM
[16] = system: Brain; test: fCmax in C57Bl/6J mouse brain at 32 mg/kg, sc by LC/MS analysis; type: ADME, organism-based; parameters: dose 32 mg/kg, route subcutaneous; settings: in vivo; in short: as §1
[17] = molecular target: Mitogen-activated protein kinase kinase kinase kinase 4 (Homo sapiens) (UniProt O95819); test: Inhibition of MAP4K4 (unknown origin) at 1 uM
Sequence of Mitogen-activated protein kinase kinase kinase kinase 4 (Homo sapiens) (O95819 2-1239 limits assumed): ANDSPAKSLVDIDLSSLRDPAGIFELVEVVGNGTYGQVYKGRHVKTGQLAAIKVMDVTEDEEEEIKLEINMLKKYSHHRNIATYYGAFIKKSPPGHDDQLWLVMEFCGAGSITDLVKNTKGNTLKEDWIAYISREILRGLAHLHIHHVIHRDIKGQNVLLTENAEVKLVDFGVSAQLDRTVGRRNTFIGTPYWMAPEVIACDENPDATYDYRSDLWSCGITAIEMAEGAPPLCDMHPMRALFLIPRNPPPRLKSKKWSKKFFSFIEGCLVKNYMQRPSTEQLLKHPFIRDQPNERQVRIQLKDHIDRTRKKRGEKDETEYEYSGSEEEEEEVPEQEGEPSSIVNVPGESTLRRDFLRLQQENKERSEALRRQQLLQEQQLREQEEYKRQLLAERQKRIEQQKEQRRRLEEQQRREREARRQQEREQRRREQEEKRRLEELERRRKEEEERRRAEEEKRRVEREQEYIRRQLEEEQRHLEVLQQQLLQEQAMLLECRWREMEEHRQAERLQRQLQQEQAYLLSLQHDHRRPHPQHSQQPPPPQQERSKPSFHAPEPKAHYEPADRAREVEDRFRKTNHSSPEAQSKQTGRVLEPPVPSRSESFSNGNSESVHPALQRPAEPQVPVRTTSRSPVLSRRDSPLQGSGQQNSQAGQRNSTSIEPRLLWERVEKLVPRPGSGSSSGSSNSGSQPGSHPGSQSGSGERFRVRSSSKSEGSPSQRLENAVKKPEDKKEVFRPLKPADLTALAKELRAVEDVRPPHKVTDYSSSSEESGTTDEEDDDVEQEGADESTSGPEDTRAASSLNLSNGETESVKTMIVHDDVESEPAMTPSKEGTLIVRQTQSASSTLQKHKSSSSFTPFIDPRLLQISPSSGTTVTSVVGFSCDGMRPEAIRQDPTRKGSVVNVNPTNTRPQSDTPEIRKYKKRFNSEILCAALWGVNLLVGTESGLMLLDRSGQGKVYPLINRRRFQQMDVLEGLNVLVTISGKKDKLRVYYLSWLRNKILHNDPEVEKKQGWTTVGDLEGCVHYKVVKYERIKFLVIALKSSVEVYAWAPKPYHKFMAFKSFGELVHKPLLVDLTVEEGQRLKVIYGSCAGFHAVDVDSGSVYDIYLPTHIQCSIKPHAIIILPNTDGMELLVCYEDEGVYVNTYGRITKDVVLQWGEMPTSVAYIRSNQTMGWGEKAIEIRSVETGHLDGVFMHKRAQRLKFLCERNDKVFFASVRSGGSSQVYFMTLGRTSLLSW

[18] = molecular target: Casein kinase I isoform alpha (Homo sapiens) (UniProt P48729); test: Inhibition of CK1 alpha (unknown origin) at 1 uM
[19] = system: Plasma; test: fCmax in C57Bl/6J mouse plasma at 32 mg/kg, sc by LC/MS analysis; type: ADME, organism-based; parameters: dose 32 mg/kg, route subcutaneous; settings: in vivo; in short: as §1
[20] = molecular target: Epidermal growth factor receptor (Homo sapiens) (UniProt P00533); test: Inhibition of EGFR (unknown origin) at 1 uM
Sequence of Epidermal growth factor receptor (Homo sapiens) (P00533 whole entry): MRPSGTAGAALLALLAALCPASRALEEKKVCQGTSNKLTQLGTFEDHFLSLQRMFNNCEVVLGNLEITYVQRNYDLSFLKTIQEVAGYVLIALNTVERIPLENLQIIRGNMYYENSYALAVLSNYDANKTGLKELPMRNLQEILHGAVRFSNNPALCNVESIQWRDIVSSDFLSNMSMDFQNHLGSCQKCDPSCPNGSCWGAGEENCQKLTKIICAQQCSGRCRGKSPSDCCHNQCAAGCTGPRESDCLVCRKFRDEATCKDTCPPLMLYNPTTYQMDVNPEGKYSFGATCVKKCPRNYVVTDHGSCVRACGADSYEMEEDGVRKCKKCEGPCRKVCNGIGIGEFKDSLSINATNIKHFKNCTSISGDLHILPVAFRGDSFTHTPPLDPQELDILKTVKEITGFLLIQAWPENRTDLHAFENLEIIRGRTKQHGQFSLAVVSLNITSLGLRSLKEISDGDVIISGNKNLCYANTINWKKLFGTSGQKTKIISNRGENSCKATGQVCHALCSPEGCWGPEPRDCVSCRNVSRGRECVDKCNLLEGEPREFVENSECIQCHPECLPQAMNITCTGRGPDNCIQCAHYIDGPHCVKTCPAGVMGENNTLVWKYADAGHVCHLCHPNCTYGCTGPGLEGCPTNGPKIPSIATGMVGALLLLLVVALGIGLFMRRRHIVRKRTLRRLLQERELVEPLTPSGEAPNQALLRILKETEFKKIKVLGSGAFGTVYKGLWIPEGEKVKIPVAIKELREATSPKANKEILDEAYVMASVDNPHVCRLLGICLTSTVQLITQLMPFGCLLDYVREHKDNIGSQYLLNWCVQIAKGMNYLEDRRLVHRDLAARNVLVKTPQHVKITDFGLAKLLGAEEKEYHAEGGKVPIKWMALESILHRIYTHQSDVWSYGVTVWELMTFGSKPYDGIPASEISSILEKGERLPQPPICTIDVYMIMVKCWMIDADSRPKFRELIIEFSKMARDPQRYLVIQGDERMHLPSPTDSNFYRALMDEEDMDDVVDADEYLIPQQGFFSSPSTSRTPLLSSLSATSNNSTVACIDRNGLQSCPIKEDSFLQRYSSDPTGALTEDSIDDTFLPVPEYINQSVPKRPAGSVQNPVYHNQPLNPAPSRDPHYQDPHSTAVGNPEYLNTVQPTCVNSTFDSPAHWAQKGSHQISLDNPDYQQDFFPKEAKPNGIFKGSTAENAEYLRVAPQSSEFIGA

[21] = molecular target: Mitogen-activated protein kinase 14 (Homo sapiens) (UniProt Q16539); test: Inhibition of MAPK14 (unknown origin) at 1 uM
Sequence of Mitogen-activated protein kinase 14 (Homo sapiens) (Q16539 whole entry): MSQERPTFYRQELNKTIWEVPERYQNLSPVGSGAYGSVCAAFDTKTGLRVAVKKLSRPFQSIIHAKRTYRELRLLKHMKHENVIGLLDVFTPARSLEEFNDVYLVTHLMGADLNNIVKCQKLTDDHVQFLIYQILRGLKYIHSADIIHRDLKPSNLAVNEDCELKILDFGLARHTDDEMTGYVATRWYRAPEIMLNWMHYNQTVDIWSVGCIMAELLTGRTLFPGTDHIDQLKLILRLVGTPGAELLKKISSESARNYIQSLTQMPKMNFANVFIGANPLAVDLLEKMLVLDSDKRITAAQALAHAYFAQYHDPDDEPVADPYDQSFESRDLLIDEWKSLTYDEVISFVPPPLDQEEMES

[22] = molecular target: JNK2/JNK3 (Homo sapiens) (UniProt P53779+P45984); test: Inhibition of JNK 2/3 (unknown origin) at 1 uM; type: protein assay
[23] = molecular target: Rho-associated protein kinase 2 (Homo sapiens) (UniProt O75116); test: Inhibition of ROCK2 (unknown origin) at 1 uM
[24] = molecular target: Tyrosine-protein kinase Lyn (Homo sapiens) (UniProt P07948); test: Inhibition of LYN (unknown origin) at 1 uM
[25] = molecular target: Tyrosine-protein kinase ABL1 (Homo sapiens) (UniProt P00519); test: Inhibition of ABL (unknown origin) at 1 uM

T1 sequence (P48730 whole entry, canonical isoform): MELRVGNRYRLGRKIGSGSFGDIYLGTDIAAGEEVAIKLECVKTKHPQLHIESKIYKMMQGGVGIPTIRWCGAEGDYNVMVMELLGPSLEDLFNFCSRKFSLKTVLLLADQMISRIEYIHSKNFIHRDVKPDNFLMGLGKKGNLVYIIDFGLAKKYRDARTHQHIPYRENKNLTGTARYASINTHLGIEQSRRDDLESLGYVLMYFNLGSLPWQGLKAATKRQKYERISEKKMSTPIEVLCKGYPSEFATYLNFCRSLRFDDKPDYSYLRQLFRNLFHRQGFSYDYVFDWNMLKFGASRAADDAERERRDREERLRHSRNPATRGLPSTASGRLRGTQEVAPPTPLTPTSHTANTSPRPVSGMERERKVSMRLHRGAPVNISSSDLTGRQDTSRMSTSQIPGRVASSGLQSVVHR

SMILES | IC50 [1] [nM] | IC50 [2] [nM] | fCmax [3] [µM] | IC50 [4] [nM] | IC50 [5] [nM] | fCmax [6] [µM] | IC50 [8] [µM] | IC50 [9] [µM] | inhibition [13] [%] | inhibition [17] [%] | inhibition [20] [%] | further results
CNCc1cc(-c2cn(C)nc2-c2ccc(F)cc2)ccn1 | 63.8 | 12.9 | 9.66 | 67.2 | 3040 | 7.53 |  |  |  |  |  | 
Cn1cc(-c2ccnc3c2OCCNC3)c(-c2ccc(F)cc2)n1 | 39 |  | 8.82 | 27 | 654 | 2.97 | > 79.6 | 25.7 |  |  |  | Kp uu [7]: 0.33; Time [10]: 175 min; selectivity ratio [11]: 3
Cn1cc(-c2ccnc(CO)c2)c(-c2ccc(F)cc2)n1 | 237 | 14.2 |  | 81.6 |  |  |  |  | 42 |  |  | inhibition at 10 µM [12]: 6%
Cn1cc(-c2ccnc(C3COCCN3)c2)c(-c2ccc(F)cc2)n1 (single isomer, unassigned; (-)) | 90 | 5.3 | 1.95 | 28.2 | > 1000 | 3.7 | 25.9 | 4.43 |  |  |  | 
Nc1nccc(-c2c(-c3ccc(F)cc3)ncn2C2CCCCC2)n1 |  |  |  |  | 39.2 |  |  |  | > 50 | > 50 | > 50 | inhibition [14]: > 50%; inhibition [15]: > 50%; fCmax [16]: 0.241 µM; inhibition [18]: > 50%; fCmax [19]: 0.752 µM
Cn1cc(-c2ccncc2)c(-c2ccc(F)cc2)n1 | 545 | 48.1 |  | 305 | 126 |  |  |  | 85 | 66 | 80 | inhibition [21]: 55%; inhibition [22]: 48%; inhibition [23]: 52%; inhibition [24]: 70.5%; inhibition [25]: 61%
